Reference: ChEMBL document CHEMBL4834396, “Molecular Recognition and Imaging of Human Telomeric G-Quadruplex DNA in Live Cells: A Systematic Advancement of Thiazole Orange Scaffold To Enhance Binding Specificity and Inhibition of Gene Expression” (J Med Chem, 2021)
Active and inactive are the calls of the source. The calls are words filed in the database; no cut-off is given here.

Columns and labels:
[1] = test system: Quadruplex DNA [UNDEFINED MUTATION]; test: Effect on confirmation of telomeric Htg24 G-quadruplex DNA A20G mutant (unknown origin) assessed as hybrid topology at 5 uM at pH 7.4 by circular dichroism analysis; assay type: nucleic-acid assay; details: Homo sapiens
In short: (§1)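 CD spectra recorded on G4-DNA and ligand, each at 5 μM, in 10 mM Tris-HCl, pH 7.4, with 60 mM KCl. Scan range 220–340 nm in a 1 mm quartz cuvette, 1 nm bandwidth and step, 0.5 s/point. Each spectrum is the average of three scans.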

Quadruplex DNA [2] = test: Binding affinity to telomeric Htg24 G-quadruplex DNA (unknown origin) assessed as compound-DNA complex stoichiometry ratio of 1:1 by Job's plot analysis; assay type: nucleic-acid assay
DNA = test: Binding affinity to ds26 DNA (unknown origin) assessed as dissociation constant by isothermal titration calorimetric analysis; assay type: nucleic-acid assay
In short: (§2)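 ITC at 25 °C: DNA preannealed at 95 °C for 5 min, cooled and held at 4 °C overnight, in 25 mM KH2PO4, 60 mM KCl, pH 7.4, 0.5% DMSO. DNA 10 μM in cell, ligand 500 μM in syringe; 19 injections of 4 s, 150 s apart, 750 rpm stirring; blank heat subtracted before model fitting.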

[3] = test system: Quadruplex DNA [UNDEFINED MUTATION]; test: Binding affinity to telomeric Htg24 G-quadruplex DNA G23T mutant (unknown origin) assessed as fluorescence signal at 5 uM under pH condition 7.4 by fluorescence titration analysis; assay type: nucleic-acid assay; details: Homo sapiens
In short: (§3)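 Ligand held at 5 μM and mixed with each Htg24 point mutant in Tris-HCl buffer containing 60 mM KCl, pH 7.4. Fluorescence was read, and the signal change was computed as (F mutant − F wild type)/F wild type.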

[4] = test system: Quadruplex DNA [UNDEFINED MUTATION]; test: Binding affinity to telomeric Htg24 G-quadruplex DNA G5C mutant (unknown origin) assessed as negative fluorescence signal at 5 uM under pH condition 7.4 by fluorescence titration analysis; assay type: nucleic-acid assay; details: Homo sapiens; in short: as §3
Quadruplex DNA [5] = test: Binding affinity to wild type telomeric Htg24 G-quadruplex DNA (unknown origin) assessed as antiparallel structure at 5 uM under pH condition 7.4 with 60 mM K+ ion by CD spectra analysis; assay type: nucleic-acid assay; in short: as §1
Quadruplex DNA [6] = test: Binding affinity to telomeric Htg24 G-quadruplex DNA (unknown origin) at pH 7.4 by fluorescence titration analysis; assay type: nucleic-acid assay
[7] = test system: Quadruplex DNA [UNDEFINED MUTATION]; test: Effect on confirmation of telomeric Htg24 G-quadruplex DNA T6G mutant (unknown origin) assessed as hybrid topology at 5 uM at pH 7.4 by circular dichroism analysis; assay type: nucleic-acid assay; details: Homo sapiens; in short: as §1
[8] = test system: Quadruplex DNA [UNDEFINED MUTATION]; test: Binding affinity to telomeric Htg24 G-quadruplex DNA G15A mutant (unknown origin) assessed as fluorescence signal at 5 uM under pH condition 7.4 by fluorescence titration analysis; assay type: nucleic-acid assay; details: Homo sapiens
HeLa [9] = test: Induction of cellular senescence in human HeLa cells assessed as positive SA-beta-Gal cells at 0.5 to 4 uM incubated for 18 days by inverted fluorescence microscopic analysis; assay type: functional, cell-based; details: dose 0.5-4 µM, time 18.0 day
In short: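 HeLa cells were exposed to compound for 18 days, with drug-containing medium replaced every three days. Cells were then fixed 15 min at room temperature and stained for β-galactosidase at 37 °C overnight. Stained cells were examined under an inverted microscope.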

[10] = test system: Quadruplex DNA [UNDEFINED MUTATION]; test: Binding affinity to telomeric Htg24 G-quadruplex DNA G15T mutant (unknown origin) assessed as fluorescence signal at 5 uM under pH condition 7.4 by fluorescence titration analysis; assay type: nucleic-acid assay; details: Homo sapiens
[11] = test system: Quadruplex DNA [UNDEFINED MUTATION]; test: Effect on confirmation of telomeric Htg24 G-quadruplex DNA T18G mutant (unknown origin) assessed as hybrid topology at 5 uM at pH 7.4 by circular dichroism analysis; assay type: nucleic-acid assay; details: Homo sapiens; in short: as §1
Quadruplex DNA [12] = test: Binding affinity to telomeric Htg24 G-quadruplex DNA (unknown origin) assessed as change in melting temperature at 5 uM at pH 7.4 by circular dichroism analysis; assay type: nucleic-acid assay
In short: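 CD melting: G4-DNA 5 μM with ligand 5 μM in 10 mM Tris-HCl pH 7.4, 60 mM KCl; signal recorded at 1 °C intervals from 25 to 95 °C, heating 1.0 °C/min.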

[13] = Water solubility of compound at 25 degreeC; assay type: physicochemical
In short: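 Solubility in water measured at 25 °C.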

[14] = test system: Quadruplex DNA [UNDEFINED MUTATION]; test: Effect on confirmation of telomeric Htg24 G-quadruplex DNA A14G mutant (unknown origin) assessed as hybrid topology at 5 uM at pH 7.4 by circular dichroism analysis; assay type: nucleic-acid assay; details: Homo sapiens; in short: as §1
[15] = target: Telomerase reverse transcriptase (Homo sapiens) (UniProt O14746); test: Inhibition of telomerase in human HeLa cells incubated for 36 hrs by TRAP assay; assay type: cell-based; details: dose 1-20 µM
In short: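 HeLa cells were treated with ligand for 36 h, and 10^6 cells were lysed in CHAPS buffer on ice for 30 min. Extract protein (10–750 ng/ml) was extended with TS primer in TRAP buffer (pH 8.3) at 30 °C for 30 min, then heat-inactivated at 95 °C. Products were PCR-amplified for 33 cycles, resolved on 10% native PAGE and stained with SYBR Gold.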

[16] = Drug uptake in nucleolus of human U87 cells assessed as change in fluorescence signal at 5 uM for 30 mins co-stained with DAPI for 10 mins followed by treating with RNase and measured after 30 mins by confocal laser fluorescence microscopic analysis; assay type: ADME, subcellular; details: u-87mg atcc, 1.167 h, time 70 min
[17] = test system: Quadruplex DNA [UNDEFINED MUTATION]; test: Binding affinity to telomeric Htg24 G-quadruplex DNA A20G mutant (unknown origin) assessed as negative fluorescence signal at 5 uM under pH condition 7.4 by fluorescence titration analysis; assay type: nucleic-acid assay; details: Homo sapiens
In short: (§4)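 Ligand 5 μM mixed with wild-type or point-mutant Htg24 in Tris-HCl buffer with 60 mM KCl; signal change calculated as (F mutant − F wild type)/F wild type.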

[18] = test system: Quadruplex DNA [UNDEFINED MUTATION]; test: Binding affinity to telomeric Htg24 G-quadruplex DNA G11A mutant (unknown origin) assessed as fluorescence signal at 5 uM under pH condition 7.4 by fluorescence titration analysis; assay type: nucleic-acid assay; details: Homo sapiens
[19] = test system: Quadruplex DNA [UNDEFINED MUTATION]; test: Binding affinity to telomeric Htg24 G-quadruplex DNA G16A mutant (unknown origin) assessed as negative fluorescence signal at 5 uM under pH condition 7.4 by fluorescence titration analysis; assay type: nucleic-acid assay; details: Homo sapiens; in short: as §4
[20] = test system: Quadruplex DNA [UNDEFINED MUTATION]; test: Binding affinity to telomeric Htg24 G-quadruplex DNA A14G mutant (unknown origin) assessed as negative fluorescence signal at 5 uM under pH condition 7.4 by fluorescence titration analysis; assay type: nucleic-acid assay; details: Homo sapiens; in short: as §4
Quadruplex DNA [21] = test: Binding affinity to telomeric Htg22 G-quadruplex DNA (unknown origin) assessed as dissociation constant by isothermal titration calorimetric analysis; assay type: nucleic-acid assay; in short: as §2
Quadruplex DNA [22] = test: Binding affinity to telomeric Htg24 G-quadruplex DNA (unknown origin) assessed as fluorescence quantum yield by fluorescence spectrophotometric method; assay type: nucleic-acid assay
In short: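 Fluorescence quantum yield determined against fluorescein (Φ = 0.95) in 1% NaOH ethanol. Five increasing ligand concentrations added to fixed DNA, with absorbance and emission recorded for each.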

HeLa [23] = test: Effect on telomere length in human HeLa cells assessed as reduction of telomere length incubated for 18 days by qRT-PCR analysis; assay type: functional, cell-based; details: dose 0.5-4 µM, time 18.0 day
In short: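 HeLa cells were treated with graded compound concentrations (0–4 μM) for 18 days. Genomic DNA was isolated by proteinase K digestion and phenol/chloroform extraction. Relative telomere length was measured by qPCR against hRPLPO using the ΔΔCt method; three independent experiments.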

Quadruplex DNA [24] = test: Binding affinity to G4 quadruplex DNA in human HeLa cells assessed as BG4 foci formation at 10 to 20 uM; assay type: cell-based; details: dose 10-20 µM

Sequence of Telomerase reverse transcriptase (Homo sapiens) (O14746 whole entry): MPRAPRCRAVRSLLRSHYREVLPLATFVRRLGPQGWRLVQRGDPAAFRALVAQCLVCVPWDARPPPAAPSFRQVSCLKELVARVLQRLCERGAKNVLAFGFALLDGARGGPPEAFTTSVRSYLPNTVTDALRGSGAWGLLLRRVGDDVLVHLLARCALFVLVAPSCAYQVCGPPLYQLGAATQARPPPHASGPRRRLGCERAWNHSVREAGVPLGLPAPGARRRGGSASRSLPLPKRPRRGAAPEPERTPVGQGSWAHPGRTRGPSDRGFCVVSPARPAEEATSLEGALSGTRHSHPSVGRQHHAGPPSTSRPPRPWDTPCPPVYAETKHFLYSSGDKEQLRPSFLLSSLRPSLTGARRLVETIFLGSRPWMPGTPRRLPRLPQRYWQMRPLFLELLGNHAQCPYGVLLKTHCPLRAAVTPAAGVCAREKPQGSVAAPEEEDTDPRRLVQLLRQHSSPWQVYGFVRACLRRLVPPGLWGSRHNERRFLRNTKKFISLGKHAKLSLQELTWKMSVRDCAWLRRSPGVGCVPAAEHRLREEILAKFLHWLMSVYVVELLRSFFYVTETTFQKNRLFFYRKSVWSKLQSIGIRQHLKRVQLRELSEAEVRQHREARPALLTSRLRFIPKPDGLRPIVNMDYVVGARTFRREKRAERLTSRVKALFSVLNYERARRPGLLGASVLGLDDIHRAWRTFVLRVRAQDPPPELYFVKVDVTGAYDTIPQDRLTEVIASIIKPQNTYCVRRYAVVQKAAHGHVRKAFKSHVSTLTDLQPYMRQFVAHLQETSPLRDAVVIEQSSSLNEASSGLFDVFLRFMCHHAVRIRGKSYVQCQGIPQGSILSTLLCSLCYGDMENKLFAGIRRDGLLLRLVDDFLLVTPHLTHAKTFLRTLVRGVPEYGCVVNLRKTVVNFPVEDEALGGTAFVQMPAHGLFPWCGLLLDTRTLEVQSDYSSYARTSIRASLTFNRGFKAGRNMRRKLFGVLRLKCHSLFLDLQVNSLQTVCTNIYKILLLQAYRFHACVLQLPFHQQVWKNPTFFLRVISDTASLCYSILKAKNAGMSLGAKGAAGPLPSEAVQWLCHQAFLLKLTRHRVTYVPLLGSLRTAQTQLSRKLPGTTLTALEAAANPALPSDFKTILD

Activity [1]: Active
Activity (Quadruplex DNA [2]): Active
Kd (DNA): 2970 nM
Activity [3]: inactive
Activity [4]: Active
Activity (Quadruplex DNA [5]): Active
Activity (Quadruplex DNA [6]): Active
Activity [7]: Active
Activity [8]: inactive
Activity [10]: inactive
Activity [11]: Active
ΔTm (Quadruplex DNA [12]): 9.1 °C
solubility [13]: 122 µM
Activity [14]: Active
inhibition [15]: Dose-Dependent Effect
Drug uptake [16]: Not Active
Activity [17]: Active
Activity [18]: inactive
Activity [19]: Active
Activity [20]: Active
Kd (Quadruplex DNA [21]): 710 nM
Activity (Quadruplex DNA [22]): 0.217
SMILES: CN(C)c1ccc(/C=C/c2cc(/C=C3\Sc4ccccc4N3CCCN3CCOCC3)c3ccccc3[n+]2C)cc1.[I-]
Activity (HeLa [9]): Active
Activity (HeLa [23]): Dose-Dependent Effect
Activity (Quadruplex DNA [24]): Active
